Assay results published in ChEMBL document CHEMBL3585303, “Progress towards small molecule menin-mixed lineage leukemia (MLL) interaction inhibitors with in vivo utility” (Bioorg Med Chem Lett, 2015).

How the values were obtained:
[1] = Plasma clearance in rat at 0.2 mg/kg, iv; format: ADME, organism-based
Procedure, shortened: (§1)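 Rats received a single IV dose of 0.2 mg/kg, given either as a discrete dose or within an IV cassette study. Reported parameters were plasma clearance CLp (mL/min/kg), T1/2, and volume of distribution at steady state Vss (L/kg).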

[2] = Half life in rat at 0.2 mg/kg, iv; format: ADME, organism-based; settings: in vivo; procedure, shortened: as §1
[3] = Unbound fraction in human plasma; format: ADME, cell-free
Procedure, shortened: (§2)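 Plasma protein binding was determined in human, rat or mouse plasma and reported as the fraction unbound (fu).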

[4] = Unbound fraction in mouse plasma; format: ADME, cell-free; procedure, shortened: as §2
[5] = Intrinsic clearance in human liver microsomes; format: ADME; settings: read-out: CLH
[6] = Volume of distribution at steady state in rat at 0.2 mg/kg, iv; format: ADME, organism-based; settings: in vivo, read-out: Vdss; procedure, shortened: as §1
[7] = Intrinsic clearance in rat liver microsomes; format: ADME; settings: read-out: CLH
[8] = molecular target: Menin/Histone-lysine N-methyltransferase MLL (Homo sapiens, UniProt O00255); experiment: Inhibition of menin-MLL1 interaction (unknown origin) incubated for 1 hr by fluorescein and Texas Red labeled MBM1 based fluorescence polarization assay; format: protein assay
Sequence of Menin/Histone-lysine N-methyltransferase MLL (O00255 whole entry): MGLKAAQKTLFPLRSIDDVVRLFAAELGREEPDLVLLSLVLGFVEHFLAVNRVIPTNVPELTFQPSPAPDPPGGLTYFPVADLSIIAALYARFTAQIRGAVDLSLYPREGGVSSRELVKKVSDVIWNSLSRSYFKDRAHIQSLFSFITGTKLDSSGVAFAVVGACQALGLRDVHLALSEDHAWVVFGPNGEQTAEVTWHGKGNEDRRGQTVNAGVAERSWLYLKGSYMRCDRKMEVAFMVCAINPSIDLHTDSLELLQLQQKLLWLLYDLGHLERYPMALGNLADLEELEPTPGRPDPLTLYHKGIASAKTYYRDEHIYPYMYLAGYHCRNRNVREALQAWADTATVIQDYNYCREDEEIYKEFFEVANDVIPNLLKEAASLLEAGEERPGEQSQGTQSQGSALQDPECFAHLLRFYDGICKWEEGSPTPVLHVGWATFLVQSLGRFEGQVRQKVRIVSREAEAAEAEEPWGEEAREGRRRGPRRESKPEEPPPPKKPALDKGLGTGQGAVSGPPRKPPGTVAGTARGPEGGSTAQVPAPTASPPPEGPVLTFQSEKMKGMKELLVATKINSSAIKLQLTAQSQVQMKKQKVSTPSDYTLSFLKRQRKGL
Sequence of Menin/Histone-lysine N-methyltransferase MLL (Q03164 1-2718 partner limits assumed): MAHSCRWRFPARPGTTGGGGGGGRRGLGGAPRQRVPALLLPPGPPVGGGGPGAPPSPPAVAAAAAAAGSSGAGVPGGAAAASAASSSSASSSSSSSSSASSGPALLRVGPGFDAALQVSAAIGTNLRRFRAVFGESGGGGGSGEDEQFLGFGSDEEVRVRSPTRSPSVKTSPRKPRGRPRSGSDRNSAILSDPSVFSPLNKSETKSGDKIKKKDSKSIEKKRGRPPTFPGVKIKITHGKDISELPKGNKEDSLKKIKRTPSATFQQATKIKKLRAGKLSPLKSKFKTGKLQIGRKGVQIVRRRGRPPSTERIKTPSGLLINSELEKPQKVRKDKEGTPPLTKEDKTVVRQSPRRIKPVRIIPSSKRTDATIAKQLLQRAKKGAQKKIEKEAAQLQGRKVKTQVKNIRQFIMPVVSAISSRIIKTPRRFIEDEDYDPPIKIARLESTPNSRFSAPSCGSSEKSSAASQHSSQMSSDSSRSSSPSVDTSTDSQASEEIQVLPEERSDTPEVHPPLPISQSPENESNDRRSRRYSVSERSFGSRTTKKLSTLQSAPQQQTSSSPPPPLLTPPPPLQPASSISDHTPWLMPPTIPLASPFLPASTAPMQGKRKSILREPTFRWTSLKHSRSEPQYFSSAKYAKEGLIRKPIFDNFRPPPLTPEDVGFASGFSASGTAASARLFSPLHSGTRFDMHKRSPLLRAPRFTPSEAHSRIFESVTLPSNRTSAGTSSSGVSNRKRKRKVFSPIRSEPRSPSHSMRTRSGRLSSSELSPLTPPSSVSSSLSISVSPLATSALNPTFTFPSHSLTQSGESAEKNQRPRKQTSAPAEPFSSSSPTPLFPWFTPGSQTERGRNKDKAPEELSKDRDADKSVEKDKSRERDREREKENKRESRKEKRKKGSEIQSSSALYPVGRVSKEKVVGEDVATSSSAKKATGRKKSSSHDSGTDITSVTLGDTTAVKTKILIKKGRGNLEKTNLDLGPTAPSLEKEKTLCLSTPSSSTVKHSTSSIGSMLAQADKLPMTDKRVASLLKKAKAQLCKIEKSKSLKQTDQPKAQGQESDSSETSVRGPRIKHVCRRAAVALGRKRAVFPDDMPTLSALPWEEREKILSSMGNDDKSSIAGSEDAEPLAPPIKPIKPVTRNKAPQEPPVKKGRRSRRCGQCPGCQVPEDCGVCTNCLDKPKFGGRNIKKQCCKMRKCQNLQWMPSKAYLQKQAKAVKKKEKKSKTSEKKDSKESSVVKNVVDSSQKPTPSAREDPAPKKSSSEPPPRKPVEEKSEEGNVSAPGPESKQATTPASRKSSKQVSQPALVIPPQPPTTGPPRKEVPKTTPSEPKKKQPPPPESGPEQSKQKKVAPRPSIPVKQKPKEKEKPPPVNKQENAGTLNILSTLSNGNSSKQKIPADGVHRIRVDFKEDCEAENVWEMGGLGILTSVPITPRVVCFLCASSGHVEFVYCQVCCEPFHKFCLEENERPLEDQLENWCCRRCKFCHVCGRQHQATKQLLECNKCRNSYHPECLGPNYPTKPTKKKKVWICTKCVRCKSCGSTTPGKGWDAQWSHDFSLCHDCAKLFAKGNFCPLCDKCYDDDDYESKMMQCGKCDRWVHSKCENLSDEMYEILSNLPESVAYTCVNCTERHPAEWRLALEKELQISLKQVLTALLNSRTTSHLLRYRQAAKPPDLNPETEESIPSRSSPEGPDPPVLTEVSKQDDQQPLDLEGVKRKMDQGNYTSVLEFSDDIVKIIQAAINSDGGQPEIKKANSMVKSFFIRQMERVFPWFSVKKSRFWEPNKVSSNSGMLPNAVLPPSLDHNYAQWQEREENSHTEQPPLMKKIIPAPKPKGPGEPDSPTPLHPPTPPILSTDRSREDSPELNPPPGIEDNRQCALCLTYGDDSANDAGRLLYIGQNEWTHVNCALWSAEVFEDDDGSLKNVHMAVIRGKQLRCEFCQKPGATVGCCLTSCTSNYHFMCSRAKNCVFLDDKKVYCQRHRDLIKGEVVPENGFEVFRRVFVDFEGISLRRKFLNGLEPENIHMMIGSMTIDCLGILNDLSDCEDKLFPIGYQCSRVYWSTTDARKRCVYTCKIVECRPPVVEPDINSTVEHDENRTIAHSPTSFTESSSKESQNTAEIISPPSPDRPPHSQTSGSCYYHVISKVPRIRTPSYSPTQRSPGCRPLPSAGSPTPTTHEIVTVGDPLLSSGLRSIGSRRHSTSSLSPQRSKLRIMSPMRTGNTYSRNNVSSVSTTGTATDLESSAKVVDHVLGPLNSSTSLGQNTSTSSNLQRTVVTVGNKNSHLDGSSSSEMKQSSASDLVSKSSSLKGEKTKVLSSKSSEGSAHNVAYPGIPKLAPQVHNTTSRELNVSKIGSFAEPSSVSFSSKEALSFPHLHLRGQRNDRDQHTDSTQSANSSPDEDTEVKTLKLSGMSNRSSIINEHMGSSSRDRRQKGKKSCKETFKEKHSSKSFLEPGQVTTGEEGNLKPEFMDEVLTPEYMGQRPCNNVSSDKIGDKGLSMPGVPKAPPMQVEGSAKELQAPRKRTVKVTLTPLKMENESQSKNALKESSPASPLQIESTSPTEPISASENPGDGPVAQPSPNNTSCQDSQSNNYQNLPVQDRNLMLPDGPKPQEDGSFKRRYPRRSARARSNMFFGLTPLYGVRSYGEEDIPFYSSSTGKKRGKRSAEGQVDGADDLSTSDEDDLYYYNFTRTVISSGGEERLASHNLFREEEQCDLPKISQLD
Sequence of Menin/Histone-lysine N-methyltransferase MLL (Q03164 2719-3969 partner limits assumed): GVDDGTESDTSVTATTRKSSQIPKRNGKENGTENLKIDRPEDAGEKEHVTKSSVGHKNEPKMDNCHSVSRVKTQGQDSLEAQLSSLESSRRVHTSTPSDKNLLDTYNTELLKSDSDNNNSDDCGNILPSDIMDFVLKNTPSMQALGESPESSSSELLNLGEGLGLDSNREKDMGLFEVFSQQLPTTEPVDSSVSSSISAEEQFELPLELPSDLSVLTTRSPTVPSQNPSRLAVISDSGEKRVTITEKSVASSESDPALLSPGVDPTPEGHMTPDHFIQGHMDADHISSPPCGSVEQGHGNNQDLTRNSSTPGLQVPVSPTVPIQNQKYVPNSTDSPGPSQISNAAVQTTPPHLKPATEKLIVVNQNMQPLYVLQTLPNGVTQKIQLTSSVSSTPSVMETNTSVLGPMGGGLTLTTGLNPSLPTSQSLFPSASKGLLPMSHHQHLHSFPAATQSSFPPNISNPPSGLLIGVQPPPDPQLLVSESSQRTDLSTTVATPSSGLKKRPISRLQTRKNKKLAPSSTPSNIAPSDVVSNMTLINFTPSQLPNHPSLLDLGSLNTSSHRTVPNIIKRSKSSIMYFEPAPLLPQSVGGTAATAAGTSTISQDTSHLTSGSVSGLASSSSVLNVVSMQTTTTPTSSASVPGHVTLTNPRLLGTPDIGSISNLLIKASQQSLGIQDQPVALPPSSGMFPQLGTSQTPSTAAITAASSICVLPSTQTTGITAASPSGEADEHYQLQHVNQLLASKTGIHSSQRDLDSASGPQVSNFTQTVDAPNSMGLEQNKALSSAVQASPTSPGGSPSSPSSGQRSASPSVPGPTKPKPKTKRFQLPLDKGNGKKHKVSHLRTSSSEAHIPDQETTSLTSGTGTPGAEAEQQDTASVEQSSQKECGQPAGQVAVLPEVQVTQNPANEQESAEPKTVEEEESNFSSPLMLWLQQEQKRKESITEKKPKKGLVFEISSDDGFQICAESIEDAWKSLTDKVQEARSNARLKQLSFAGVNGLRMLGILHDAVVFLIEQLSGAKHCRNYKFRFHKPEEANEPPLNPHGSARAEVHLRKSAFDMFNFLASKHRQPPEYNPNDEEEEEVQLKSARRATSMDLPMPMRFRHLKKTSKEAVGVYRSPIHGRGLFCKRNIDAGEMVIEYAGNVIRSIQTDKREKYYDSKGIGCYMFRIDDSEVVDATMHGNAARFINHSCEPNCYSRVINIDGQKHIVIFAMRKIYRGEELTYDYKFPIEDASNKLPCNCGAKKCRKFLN

[9] = Unbound fraction in rat plasma; format: ADME, cell-free; procedure, shortened: as §2
[10] = tested on: MV4-11; experiment: Growth inhibition of human MV4-11 cells; format: functional
[11] = Drug level in rat hepatic S9 fraction treated with compound 10b assessed as compound formation; format: ADME, tissue-based, Liver

| clearance [1] | half-life [2] | fraction unbound [3] | fraction unbound [4] | CLint scaled [5] | Vd [6] | CLint scaled [7] | IC50 [8] | fraction unbound [9] | GI50 [10] | Drug metabolism [11] | SMILES |
| --- | --- | --- | --- | --- | --- | --- | --- | --- | --- | --- | --- |
| 40 mL/min/kg | 1.6 h | 0.004 | 0.013 | 124 mL/min/kg | 2.9 L/kg | 919 mL/min/kg | – | – | – | – | N#Cc1ccc(OCCCN2CCC(C(O)(c3ccccc3)C3CCCC3)CC2)cc1 (stereo unspecified) |
| – | – | 0.117 | 0.192 | 77.4 mL/min/kg | – | 558 mL/min/kg | – | – | – | – | N#Cc1ccc(OCCCN2CCC(C(O)(c3nccs3)C3CCCC3)CC2)cc1 (stereo unspecified) |
| 32 mL/min/kg | 2.8 h | 0.04 | – | 69 mL/min/kg | 7.2 L/kg | 273 mL/min/kg | 460 nM | 0.108 | – | – | N#Cc1ccc(OCCCN2CCC(C(O)(c3cccc(F)c3)c3nccs3)CC2)cc1 (stereo unspecified) |
| 26 mL/min/kg | 1.4 h | 0.17 | 0.166 | 50 mL/min/kg | 4.4 L/kg | 206 mL/min/kg | – | 0.322 | – | – | NS(=O)(=O)c1ccc(OCCCN2CCC(C(O)(c3cccc(F)c3)c3nccs3)CC2)cc1 (stereo unspecified) |
| – | – | – | – | – | – | – | – | – | 3000 nM | – | CC1(C)CN=C(N2CCN(c3ncnc4sc(CC(F)(F)F)cc34)CC2)S1 |
| – | – | – | – | – | – | – | – | – | – | metabolite_detected | O[C@](c1cccc(F)c1)(c1ccccn1)C1CCNCC1 |
| 293 mL/min/kg | 0.2 h | 0.291 | 0.342 | 16.2 mL/min/kg | 4.3 L/kg | 271 mL/min/kg | – | – | – | – | NS(=O)(=O)c1ccc(OCCCN2CCC(C(O)(c3ccccn3)C3CCCC3)CC2)cc1 (racemic) |
